In ChEMBL document CHEMBL4184148 (Bioorg Med Chem Lett, 2017):

Experiments:
Aurora kinase A = biological target: T1, Aurora kinase A (Homo sapiens, UniProt O14965); assay: Inhibition of Aurora A auto-phosphorylation in human HCT116 cells after 4 hrs by Western blot analysis; assay type: cell-based
T1 sequence (O14965 whole entry): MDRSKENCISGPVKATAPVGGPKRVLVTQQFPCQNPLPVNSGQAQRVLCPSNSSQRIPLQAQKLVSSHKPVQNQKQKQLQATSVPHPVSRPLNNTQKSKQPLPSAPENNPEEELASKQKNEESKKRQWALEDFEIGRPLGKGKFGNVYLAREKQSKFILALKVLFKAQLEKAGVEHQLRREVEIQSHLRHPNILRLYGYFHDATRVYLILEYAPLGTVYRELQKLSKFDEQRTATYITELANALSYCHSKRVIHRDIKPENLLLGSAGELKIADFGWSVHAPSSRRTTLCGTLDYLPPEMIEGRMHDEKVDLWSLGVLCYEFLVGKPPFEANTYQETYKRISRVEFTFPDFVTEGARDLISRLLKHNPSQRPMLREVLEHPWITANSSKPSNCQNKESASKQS
How it was run: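 Cells treated with compound in dose response for 4 h. Phospho-Aurora A (auto-phosphorylation) read by western blot. EC50 derived from dose-response curves over three replicate experiments.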

[1] = tested on: Tyrosine-protein kinase ABL1 (Homo sapiens), P00519 [T315I]; assay: Binding affinity to human phosphorylated ABL1 T315I mutant (S229 to K512 residues) expressed in HEK293 cells at 1 uM by Kinomescan method relative to control; assay type: cell-based
[2] = biological target: 5'-AMP-activated protein kinase catalytic subunit alpha-2 (Homo sapiens) (UniProt P54646); assay: Binding affinity to wild-type human partial length AMPK alpha2 (M1 to E306 residues) expressed in Escherichia coli BL21 at 1 uM by Kinomescan method relative to control
Chain of 5'-AMP-activated protein kinase catalytic subunit alpha-2 (Homo sapiens) (P54646 whole entry, looked up, the tested form may be a part): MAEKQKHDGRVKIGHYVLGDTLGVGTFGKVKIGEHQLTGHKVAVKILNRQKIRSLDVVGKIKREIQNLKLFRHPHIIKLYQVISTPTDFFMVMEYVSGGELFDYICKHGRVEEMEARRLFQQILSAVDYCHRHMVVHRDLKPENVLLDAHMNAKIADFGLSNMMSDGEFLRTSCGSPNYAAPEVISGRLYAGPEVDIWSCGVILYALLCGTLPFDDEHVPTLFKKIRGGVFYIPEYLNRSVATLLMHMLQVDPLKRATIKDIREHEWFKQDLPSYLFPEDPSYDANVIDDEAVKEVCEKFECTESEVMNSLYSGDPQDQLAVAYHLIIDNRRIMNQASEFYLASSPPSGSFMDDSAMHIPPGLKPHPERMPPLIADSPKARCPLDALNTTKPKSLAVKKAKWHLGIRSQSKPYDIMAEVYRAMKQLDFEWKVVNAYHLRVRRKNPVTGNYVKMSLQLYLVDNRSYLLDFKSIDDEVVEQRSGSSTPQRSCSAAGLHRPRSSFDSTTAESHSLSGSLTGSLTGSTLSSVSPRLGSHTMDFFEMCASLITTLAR
How it was run: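 Kinome-wide competition binding panel run by an outside provider, with each compound tested at a single concentration. Activity is read against the kinase panel.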

Aurora kinase B = Aurora kinase B (Homo sapiens, UniProt Q96GD4); assay: Binding affinity to wild-type human partial length AURKB (D25 to A303 residues) expressed in HEK293 cells at 1 uM by Kinomescan method relative to control; assay type: cell-based
Chain of Aurora kinase B (Q96GD4 whole entry, the tested form may be a part): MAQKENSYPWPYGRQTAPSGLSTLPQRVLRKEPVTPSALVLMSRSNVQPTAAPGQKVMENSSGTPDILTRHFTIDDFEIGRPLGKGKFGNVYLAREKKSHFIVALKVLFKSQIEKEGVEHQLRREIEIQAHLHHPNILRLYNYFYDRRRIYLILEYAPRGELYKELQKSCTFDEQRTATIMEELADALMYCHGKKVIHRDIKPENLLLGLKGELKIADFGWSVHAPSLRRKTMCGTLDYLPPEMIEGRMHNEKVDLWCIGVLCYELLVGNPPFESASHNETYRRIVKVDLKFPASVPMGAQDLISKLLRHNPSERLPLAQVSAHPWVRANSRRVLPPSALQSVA

[3] = biological target: Cyclin-dependent kinase 4 (Homo sapiens) (UniProt P11802); assay: Binding affinity to wild-type human full length CDK4 (M1 to E303 residues) expressed in HEK293 cells at 1 uM by Kinomescan method relative to control; assay type: cell-based
[4] = biological target: Cyclin-dependent kinase 5 (Homo sapiens) (UniProt Q00535); assay: Binding affinity to wild-type human full length CDK5 (M1 to P292 residues) expressed in Escherichia coli BL21 at 1 uM by Kinomescan method relative to control
Chain of Cyclin-dependent kinase 5 (Homo sapiens) (Q00535 whole entry, looked up, the tested form may be a part): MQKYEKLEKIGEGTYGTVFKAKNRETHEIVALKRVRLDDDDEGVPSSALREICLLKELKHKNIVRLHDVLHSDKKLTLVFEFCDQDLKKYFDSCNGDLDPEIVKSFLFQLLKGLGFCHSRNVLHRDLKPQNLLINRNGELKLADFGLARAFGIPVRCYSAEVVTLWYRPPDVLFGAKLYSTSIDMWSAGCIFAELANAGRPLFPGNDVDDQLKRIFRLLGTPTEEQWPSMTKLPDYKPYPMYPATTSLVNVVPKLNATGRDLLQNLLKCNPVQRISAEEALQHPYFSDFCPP
How it was run: (§1)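 Run as one kinome-wide competition binding panel with each compound at a single fixed concentration. Results were plotted as a kinome-wide selectivity map.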

[5] = biological target: Death-associated protein kinase 2 (Homo sapiens) (UniProt Q9UIK4); assay: Binding affinity to wild-type human full length DAPK2 (M1 to S370 residues) expressed in Escherichia coli BL21 at 1 uM by Kinomescan method relative to control; how it was run: as §1
[6] = biological target: Death-associated protein kinase 3 (Homo sapiens) (UniProt O43293); assay: Binding affinity to wild-type human partial length DAPK3 (M1 to A277 residues) expressed in Escherichia coli BL21 at 1 uM by Kinomescan method relative to control
Chain of Death-associated protein kinase 3 (Homo sapiens) (O43293 whole entry, looked up, the tested form may be a part): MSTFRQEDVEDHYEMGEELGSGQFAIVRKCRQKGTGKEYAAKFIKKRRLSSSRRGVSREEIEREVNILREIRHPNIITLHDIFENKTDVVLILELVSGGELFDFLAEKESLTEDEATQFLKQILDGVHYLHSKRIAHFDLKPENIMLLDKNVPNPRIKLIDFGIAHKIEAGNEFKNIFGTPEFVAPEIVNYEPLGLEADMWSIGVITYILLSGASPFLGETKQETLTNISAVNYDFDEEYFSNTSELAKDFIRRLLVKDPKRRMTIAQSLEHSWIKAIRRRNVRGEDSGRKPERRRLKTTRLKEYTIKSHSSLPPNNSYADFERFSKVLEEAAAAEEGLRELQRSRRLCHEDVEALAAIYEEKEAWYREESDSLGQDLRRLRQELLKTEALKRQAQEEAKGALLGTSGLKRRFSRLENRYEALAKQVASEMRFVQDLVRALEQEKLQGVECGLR

[7] = biological target: Serine/threonine-protein kinase DCLK2 (Homo sapiens) (UniProt Q8N568); assay: Binding affinity to wild-type human partial length DCAMKL2 (K273 to V664 residues) expressed in Escherichia coli BL21 at 1 uM by Kinomescan method relative to control
[8] = tested on: Epidermal growth factor receptor (Homo sapiens), P00533 [UNDEFINED MUTATION]; assay: Binding affinity to human partial length EGFR L747-S752del/P753S mutant expressed in Escherichia coli BL21 at 1 uM by Kinomescan method relative to control
[9] = tested on: Receptor-type tyrosine-protein kinase FLT3 (Homo sapiens), P36888 [N841I]; assay: Binding affinity to human partial length FLT3 N841I mutant (V592 to Y969 residues) expressed in Escherichia coli BL21 at 1 uM by Kinomescan method relative to control
[10] = biological target: Inhibitor of nuclear factor kappa-B kinase subunit epsilon (Homo sapiens) (UniProt Q14164); assay: Binding affinity to wild-type human full length IKK-epsilon (M1 to V716 residues) expressed in HEK293 cells at 1 uM by Kinomescan method relative to control; assay type: cell-based
[11] = tested on: Mast/stem cell growth factor receptor Kit (Homo sapiens), P10721 [V559D]; assay: Binding affinity to human partial length KIT V559D mutant (Y545 to D952 residues) expressed in Escherichia coli BL21 at 1 uM by Kinomescan method relative to control
Chain of Mast/stem cell growth factor receptor Kit (Homo sapiens), P10721 [V559D] (P10721 whole entry V559D, the tested form may be a part): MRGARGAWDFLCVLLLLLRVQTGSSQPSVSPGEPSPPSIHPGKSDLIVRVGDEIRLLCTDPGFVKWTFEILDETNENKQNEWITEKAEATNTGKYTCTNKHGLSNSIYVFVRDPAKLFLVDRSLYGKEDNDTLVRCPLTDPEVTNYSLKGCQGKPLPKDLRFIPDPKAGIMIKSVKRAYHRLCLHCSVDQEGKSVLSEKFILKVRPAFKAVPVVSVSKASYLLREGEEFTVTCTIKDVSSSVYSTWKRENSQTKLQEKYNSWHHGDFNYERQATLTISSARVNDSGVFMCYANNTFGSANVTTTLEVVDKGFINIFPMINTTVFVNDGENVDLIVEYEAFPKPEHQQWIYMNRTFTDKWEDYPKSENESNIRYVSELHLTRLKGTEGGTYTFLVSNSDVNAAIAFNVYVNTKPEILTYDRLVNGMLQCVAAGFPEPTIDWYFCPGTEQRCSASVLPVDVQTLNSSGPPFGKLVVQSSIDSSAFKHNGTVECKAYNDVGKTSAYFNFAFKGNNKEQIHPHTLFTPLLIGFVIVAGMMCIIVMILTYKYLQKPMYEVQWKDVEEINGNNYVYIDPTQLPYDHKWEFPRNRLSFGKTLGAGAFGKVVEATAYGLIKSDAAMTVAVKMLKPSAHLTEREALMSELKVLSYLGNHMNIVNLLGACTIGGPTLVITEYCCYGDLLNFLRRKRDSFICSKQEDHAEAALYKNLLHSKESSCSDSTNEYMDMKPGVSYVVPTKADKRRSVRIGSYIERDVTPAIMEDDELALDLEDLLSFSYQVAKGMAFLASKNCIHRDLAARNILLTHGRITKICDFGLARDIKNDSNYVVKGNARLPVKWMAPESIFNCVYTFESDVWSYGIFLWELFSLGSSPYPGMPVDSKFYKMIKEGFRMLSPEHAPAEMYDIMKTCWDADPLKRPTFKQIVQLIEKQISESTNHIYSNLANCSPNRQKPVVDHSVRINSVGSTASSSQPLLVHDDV

[12] = biological target: LIM domain kinase 1 (Homo sapiens) (UniProt P53667); assay: Binding affinity to wild-type human full length LIMK1 (M1 to D647 residues) expressed in Escherichia coli BL21 at 1 uM by Kinomescan method relative to control; how it was run: as §1
[13] = biological target: Serine/threonine-protein kinase PAK 4 (Homo sapiens) (UniProt O96013); assay: Binding affinity to wild-type human partial length PAK4 (Q144 to R438 residues) expressed in Escherichia coli BL21 at 1 uM by Kinomescan method relative to control
Chain of Serine/threonine-protein kinase PAK 4 (Homo sapiens) (O96013 whole entry, looked up, the tested form may be a part): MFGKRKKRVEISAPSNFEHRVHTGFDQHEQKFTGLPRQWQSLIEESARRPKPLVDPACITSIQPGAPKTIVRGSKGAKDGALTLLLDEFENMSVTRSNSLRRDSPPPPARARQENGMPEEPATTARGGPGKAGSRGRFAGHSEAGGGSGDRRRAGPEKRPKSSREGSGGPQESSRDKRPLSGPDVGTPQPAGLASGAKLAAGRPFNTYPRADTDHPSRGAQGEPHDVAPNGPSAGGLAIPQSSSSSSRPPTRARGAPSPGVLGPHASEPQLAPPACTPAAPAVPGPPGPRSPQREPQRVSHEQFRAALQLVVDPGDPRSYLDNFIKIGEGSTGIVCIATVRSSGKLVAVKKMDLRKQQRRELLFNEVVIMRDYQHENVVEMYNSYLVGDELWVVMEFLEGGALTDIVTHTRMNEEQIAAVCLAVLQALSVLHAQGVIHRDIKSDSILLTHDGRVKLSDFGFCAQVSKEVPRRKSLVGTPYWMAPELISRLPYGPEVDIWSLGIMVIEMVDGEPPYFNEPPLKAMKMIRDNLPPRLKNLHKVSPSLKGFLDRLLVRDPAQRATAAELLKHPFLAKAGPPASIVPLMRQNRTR

[14] = biological target: Platelet-derived growth factor receptor alpha (Homo sapiens) (UniProt P16234); assay: Binding affinity to wild-type human partial length PDGFRA (V575 to D1002 residues) expressed in HEK293 cells at 1 uM by Kinomescan method relative to control; assay type: cell-based
Chain of Platelet-derived growth factor receptor alpha (Homo sapiens) (P16234 whole entry, the tested form may be a part, canonical isoform): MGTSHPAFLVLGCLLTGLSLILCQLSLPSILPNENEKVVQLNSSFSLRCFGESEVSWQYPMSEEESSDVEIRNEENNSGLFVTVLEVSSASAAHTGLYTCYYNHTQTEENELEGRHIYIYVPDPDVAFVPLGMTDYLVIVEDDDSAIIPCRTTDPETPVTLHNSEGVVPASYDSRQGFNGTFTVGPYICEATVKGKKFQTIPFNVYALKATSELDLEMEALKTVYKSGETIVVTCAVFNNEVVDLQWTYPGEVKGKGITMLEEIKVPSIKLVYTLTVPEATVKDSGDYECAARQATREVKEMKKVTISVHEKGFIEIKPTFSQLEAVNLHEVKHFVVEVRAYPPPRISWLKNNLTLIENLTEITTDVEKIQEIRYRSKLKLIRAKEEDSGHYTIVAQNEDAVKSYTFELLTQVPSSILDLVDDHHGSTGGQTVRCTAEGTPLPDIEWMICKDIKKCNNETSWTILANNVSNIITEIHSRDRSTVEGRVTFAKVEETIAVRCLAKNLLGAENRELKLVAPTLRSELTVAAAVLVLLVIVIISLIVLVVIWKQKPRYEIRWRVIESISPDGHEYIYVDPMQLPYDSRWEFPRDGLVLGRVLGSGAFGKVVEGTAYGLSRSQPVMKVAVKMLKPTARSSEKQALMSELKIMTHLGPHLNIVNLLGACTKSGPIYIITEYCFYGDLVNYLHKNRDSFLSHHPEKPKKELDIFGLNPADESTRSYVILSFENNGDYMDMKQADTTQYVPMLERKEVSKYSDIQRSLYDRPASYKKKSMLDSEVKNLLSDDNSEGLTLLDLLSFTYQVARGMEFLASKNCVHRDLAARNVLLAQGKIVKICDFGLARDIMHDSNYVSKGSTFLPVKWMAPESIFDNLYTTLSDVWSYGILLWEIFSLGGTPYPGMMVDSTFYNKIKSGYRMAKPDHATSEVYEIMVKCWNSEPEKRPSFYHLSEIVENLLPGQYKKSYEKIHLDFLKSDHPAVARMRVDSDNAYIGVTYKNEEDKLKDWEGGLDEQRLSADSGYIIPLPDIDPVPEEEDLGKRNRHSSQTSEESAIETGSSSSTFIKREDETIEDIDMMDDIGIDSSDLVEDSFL

[15] = biological target: Phosphorylase b kinase gamma catalytic chain, liver/testis isoform (Homo sapiens) (UniProt P15735); assay: Binding affinity to wild-type human partial length PHKG2 (M1 to W300 residues) expressed in Escherichia coli BL21 at 1 uM by Kinomescan method relative to control
[16] = biological target: Serine/threonine-protein kinase pim-3 (Homo sapiens) (UniProt Q86V86); assay: Binding affinity to wild-type human partial length PIM3 (G16 to A317 residues) expressed in Escherichia coli BL21 at 1 uM by Kinomescan method relative to control
[17] = biological target: cAMP-dependent protein kinase catalytic subunit PRKX (Homo sapiens) (UniProt P51817); assay: Binding affinity to wild-type human partial length PRKX (M1 to F358 residues) expressed in Escherichia coli BL21 at 1 uM by Kinomescan method relative to control
Chain of cAMP-dependent protein kinase catalytic subunit PRKX (Homo sapiens) (P51817 whole entry, the tested form may be a part): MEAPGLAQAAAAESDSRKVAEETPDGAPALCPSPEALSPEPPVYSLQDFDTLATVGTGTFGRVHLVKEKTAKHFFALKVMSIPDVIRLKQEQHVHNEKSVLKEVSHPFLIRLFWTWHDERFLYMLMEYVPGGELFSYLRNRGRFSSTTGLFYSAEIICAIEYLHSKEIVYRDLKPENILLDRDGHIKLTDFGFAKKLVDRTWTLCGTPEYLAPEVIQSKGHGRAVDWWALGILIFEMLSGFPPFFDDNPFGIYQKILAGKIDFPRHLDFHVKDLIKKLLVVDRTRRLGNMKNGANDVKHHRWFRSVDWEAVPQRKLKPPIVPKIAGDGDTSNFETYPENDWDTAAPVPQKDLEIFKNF

[18] = biological target: Ribosomal protein S6 kinase alpha-4 (Homo sapiens) (UniProt O75676); assay: Binding affinity to wild-type human partial length N-terminal RPS6KA4 kinase domain 1 expressed in Escherichia coli BL21 at 1 uM by Kinomescan method relative to control
[19] = biological target: Ribosomal protein S6 kinase alpha-3 (Homo sapiens) (UniProt P51812); assay: Binding affinity to wild-type human partial length N-terminal RSK3 kinase domain 1 (M1 to Q385 residues) expressed in Escherichia coli BL21 at 1 uM by Kinomescan method relative to control
[20] = biological target: Ribosomal protein S6 kinase alpha-6 (Homo sapiens) (UniProt Q9UK32); assay: Binding affinity to wild-type human partial length N-terminal RSK4 kinase domain 1 (M1 to E397 residues) expressed in HEK293 cells at 1 uM by Kinomescan method relative to control; assay type: cell-based

Question: What does the source list for `CCC(=O)Nc1ccc(C(=O)Nc2ccc(Nc3ncc4c(n3)N(C)c3ccc(C)cc3C(=O)N4C)cc2)cc1`?
Answer: EC50 (Aurora kinase A): 38 nM; Activity [1]: 100%; Activity [2]: 100%; Activity (Aurora kinase B): 1.9%; Activity [3]: 89%; Activity [4]: 87%; Activity [5]: 91%; Activity [6]: 82%; Activity [7]: 81%; Activity [8]: 87%; Activity [9]: 81%; Activity [10]: 68%; Activity [11]: 94%; Activity [12]: 70%; Activity [13]: 98%; Activity [14]: 63%; Activity [15]: 88%; Activity [16]: 82%; Activity [17]: 80%; Activity [18]: 95%; Activity [19]: 85%; Activity [20]: 74%

Question: `C=CC(=O)Nc1ccc(C(=O)Nc2ccc(Nc3ncc4c(n3)N(C)c3ccc(C)cc3C(=O)N4C)cc2)cc1` was tested. Which EC50 (Aurora kinase A) did it give?
Answer: 5.8 nM

Question: And the Activity [1]?
Answer: 99%

Question: And the Activity [2]?
Answer: 88%

Question: What about the Activity (Aurora kinase B) of the same compound?
Answer: 1.8%

Question: What about the Activity [3] of the same compound?
Answer: 100%

Question: And the Activity [4]?
Answer: 99%

Question: What about the Activity [5] of the same compound?
Answer: 100%

Question: What about the Activity [6] of the same compound?
Answer: 100%

Question: What about the Activity [7] of the same compound?
Answer: 78%

Question: What about the Activity [8] of the same compound?
Answer: 99%

Question: What about the Activity [9] of the same compound?
Answer: 100%

Question: And the Activity [10]?
Answer: 88%

Question: What about the Activity [11] of the same compound?
Answer: 97%

Question: What about the Activity [12] of the same compound?
Answer: 100%

Question: What about the Activity [13] of the same compound?
Answer: 97%

Question: And the Activity [14]?
Answer: 91%

Question: And the Activity [15]?
Answer: 100%

Question: And the Activity [16]?
Answer: 100%

Question: What about the Activity [17] of the same compound?
Answer: 100%

Question: And the Activity [18]?
Answer: 100%

Question: What about the Activity [19] of the same compound?
Answer: 89%

Question: What about the Activity [20] of the same compound?
Answer: 76%
